SMILES strings stand for the structures. The source made the active and inactive calls.

A word on the IC50: it is the concentration needed to halve the response being measured. The low end stands for higher potency, the high end for lower potency. The term fraction unbound denotes the share of the substance not bound to proteins or other matrix. The low end stands for extensive binding, the high end for weak binding. By bioavailability is commonly meant dose-corrected exposure relative to a reference, in per cent. Lower therefore signals poor availability. Usually half-life stands for the time needed for the level to fall by half in the phase considered. Low values mean rapid decline, high ones slow decline.

In series [1] the target is Histone deacetylase 4 (Homo sapiens) (UniProt P56524). As to the kind of experiment: Inhibition of human HDAC4 at 5 uM.
For series [2], the target named is T1, Histone deacetylase 7 (Homo sapiens) (UniProt Q8WUI4).
T1 sequence (whole entry): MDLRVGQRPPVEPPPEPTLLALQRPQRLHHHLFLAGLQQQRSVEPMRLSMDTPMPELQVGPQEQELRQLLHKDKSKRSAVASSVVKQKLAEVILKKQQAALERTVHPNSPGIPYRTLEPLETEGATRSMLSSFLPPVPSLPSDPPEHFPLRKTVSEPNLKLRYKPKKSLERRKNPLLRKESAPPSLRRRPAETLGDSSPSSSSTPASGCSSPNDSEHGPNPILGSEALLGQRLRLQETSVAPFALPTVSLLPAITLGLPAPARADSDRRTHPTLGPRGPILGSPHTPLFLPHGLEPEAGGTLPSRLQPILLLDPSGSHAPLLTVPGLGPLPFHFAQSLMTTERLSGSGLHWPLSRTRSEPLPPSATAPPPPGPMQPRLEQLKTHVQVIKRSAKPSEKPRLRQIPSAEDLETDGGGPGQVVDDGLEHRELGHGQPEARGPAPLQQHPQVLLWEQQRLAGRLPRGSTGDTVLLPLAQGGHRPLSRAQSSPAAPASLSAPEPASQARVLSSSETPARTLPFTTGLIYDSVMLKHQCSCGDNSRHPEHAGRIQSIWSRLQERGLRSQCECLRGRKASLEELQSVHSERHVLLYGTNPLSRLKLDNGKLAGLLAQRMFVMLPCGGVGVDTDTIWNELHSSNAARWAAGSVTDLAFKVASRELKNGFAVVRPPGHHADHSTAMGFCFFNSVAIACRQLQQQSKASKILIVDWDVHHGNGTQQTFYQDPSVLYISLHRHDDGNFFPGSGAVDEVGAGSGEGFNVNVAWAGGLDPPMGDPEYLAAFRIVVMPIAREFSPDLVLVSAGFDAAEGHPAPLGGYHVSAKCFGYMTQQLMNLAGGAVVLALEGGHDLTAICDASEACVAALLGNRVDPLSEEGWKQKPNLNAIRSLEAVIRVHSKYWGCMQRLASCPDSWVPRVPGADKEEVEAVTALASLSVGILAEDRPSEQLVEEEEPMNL
As to the kind of experiment: Inhibition of human HDAC7 at 5 uM.

The target of another series is Cytochrome P450 3A4 (Homo sapiens, UniProt P08684). As to the kind of experiment: Inhibition of CYP3A4 (unknown origin). Format: ADME.
The next series deals with T2, Cytochrome P450 1A2 (Homo sapiens, UniProt P05177).
T2 sequence (P05177 whole entry): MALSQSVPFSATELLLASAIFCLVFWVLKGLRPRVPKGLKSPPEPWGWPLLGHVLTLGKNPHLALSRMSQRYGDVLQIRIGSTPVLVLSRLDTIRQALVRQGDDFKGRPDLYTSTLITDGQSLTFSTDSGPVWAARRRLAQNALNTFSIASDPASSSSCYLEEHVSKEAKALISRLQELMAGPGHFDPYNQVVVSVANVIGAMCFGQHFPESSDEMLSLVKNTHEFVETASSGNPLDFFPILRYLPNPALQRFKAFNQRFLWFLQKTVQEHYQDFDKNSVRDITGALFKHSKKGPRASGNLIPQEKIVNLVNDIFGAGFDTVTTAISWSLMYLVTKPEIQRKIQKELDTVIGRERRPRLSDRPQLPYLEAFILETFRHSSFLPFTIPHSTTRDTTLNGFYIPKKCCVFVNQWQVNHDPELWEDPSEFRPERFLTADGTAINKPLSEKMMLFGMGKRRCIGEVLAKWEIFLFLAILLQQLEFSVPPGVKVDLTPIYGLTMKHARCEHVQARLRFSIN
As to the kind of experiment: Inhibition of CYP1A2 (unknown origin). Format: ADME.

Series [3] is described as follows: Genotoxicity in Escherichia coli by Ames test. Format: toxicity. The essentials: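 Bacterial reverse mutation assay in two strains, Salmonella typhimurium and Escherichia coli, scoring reverse mutations.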
Series [4] addresses Sodium channel protein type 5 subunit alpha (Homo sapiens, UniProt Q14524). As to the kind of experiment: Inhibition of Nav1.5 (unknown origin).
Series [5] in a line: Unbound fraction in human plasma. Format: ADME, cell-free.
Series [6] in a line: Oral bioavailability in Wistar rat at 10 mg/kg by LC/MS/MS analysis. Format: ADME, organism-based. As to conditions: in vivo. The essentials: (§1)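 Compound dosed as the tartrate salt. Oral doses were 20 mg/kg in mouse, 10 mg/kg in rat and 5 mg/kg in minipig.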
The nature of series [7]: Volume of distribution at steady state in NMRI mouse at 20 mg/kg, po or 2 mg/kg, iv by LC/MS/MS analysis. Format: ADME, organism-based. As to conditions: in vivo. The essentials:
as §1

Series [8] can be described thus: Volume of distribution at steady state in Wistar rat at 10 mg/kg, po or 2 mg/kg,iv by LC/MS/MS analysis. As to conditions: in vivo. Format: ADME, organism-based. The essentials:
as §1

The nature of series [9]: Half life in NMRI mouse plasma at 20 mg/kg, po or 2 mg/kg, iv by LC/MS/MS analysis. Format: ADME, organism-based. In outline:
as §1

Cytochrome P450 3A4, sequence (P08684 whole entry): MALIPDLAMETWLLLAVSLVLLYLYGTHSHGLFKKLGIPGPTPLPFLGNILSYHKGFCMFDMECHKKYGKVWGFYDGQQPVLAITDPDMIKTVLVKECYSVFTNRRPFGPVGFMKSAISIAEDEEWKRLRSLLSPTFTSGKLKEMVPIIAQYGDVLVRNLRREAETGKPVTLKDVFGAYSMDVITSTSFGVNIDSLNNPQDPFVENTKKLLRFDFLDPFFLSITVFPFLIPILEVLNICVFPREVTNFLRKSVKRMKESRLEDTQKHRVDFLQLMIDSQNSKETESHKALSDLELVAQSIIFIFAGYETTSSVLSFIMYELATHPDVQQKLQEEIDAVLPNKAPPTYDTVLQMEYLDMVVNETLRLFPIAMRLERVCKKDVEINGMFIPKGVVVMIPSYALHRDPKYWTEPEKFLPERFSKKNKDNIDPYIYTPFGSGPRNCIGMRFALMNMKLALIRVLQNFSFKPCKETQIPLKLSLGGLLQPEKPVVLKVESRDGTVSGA
Sodium channel protein type 5 subunit alpha, sequence (Q14524 whole entry): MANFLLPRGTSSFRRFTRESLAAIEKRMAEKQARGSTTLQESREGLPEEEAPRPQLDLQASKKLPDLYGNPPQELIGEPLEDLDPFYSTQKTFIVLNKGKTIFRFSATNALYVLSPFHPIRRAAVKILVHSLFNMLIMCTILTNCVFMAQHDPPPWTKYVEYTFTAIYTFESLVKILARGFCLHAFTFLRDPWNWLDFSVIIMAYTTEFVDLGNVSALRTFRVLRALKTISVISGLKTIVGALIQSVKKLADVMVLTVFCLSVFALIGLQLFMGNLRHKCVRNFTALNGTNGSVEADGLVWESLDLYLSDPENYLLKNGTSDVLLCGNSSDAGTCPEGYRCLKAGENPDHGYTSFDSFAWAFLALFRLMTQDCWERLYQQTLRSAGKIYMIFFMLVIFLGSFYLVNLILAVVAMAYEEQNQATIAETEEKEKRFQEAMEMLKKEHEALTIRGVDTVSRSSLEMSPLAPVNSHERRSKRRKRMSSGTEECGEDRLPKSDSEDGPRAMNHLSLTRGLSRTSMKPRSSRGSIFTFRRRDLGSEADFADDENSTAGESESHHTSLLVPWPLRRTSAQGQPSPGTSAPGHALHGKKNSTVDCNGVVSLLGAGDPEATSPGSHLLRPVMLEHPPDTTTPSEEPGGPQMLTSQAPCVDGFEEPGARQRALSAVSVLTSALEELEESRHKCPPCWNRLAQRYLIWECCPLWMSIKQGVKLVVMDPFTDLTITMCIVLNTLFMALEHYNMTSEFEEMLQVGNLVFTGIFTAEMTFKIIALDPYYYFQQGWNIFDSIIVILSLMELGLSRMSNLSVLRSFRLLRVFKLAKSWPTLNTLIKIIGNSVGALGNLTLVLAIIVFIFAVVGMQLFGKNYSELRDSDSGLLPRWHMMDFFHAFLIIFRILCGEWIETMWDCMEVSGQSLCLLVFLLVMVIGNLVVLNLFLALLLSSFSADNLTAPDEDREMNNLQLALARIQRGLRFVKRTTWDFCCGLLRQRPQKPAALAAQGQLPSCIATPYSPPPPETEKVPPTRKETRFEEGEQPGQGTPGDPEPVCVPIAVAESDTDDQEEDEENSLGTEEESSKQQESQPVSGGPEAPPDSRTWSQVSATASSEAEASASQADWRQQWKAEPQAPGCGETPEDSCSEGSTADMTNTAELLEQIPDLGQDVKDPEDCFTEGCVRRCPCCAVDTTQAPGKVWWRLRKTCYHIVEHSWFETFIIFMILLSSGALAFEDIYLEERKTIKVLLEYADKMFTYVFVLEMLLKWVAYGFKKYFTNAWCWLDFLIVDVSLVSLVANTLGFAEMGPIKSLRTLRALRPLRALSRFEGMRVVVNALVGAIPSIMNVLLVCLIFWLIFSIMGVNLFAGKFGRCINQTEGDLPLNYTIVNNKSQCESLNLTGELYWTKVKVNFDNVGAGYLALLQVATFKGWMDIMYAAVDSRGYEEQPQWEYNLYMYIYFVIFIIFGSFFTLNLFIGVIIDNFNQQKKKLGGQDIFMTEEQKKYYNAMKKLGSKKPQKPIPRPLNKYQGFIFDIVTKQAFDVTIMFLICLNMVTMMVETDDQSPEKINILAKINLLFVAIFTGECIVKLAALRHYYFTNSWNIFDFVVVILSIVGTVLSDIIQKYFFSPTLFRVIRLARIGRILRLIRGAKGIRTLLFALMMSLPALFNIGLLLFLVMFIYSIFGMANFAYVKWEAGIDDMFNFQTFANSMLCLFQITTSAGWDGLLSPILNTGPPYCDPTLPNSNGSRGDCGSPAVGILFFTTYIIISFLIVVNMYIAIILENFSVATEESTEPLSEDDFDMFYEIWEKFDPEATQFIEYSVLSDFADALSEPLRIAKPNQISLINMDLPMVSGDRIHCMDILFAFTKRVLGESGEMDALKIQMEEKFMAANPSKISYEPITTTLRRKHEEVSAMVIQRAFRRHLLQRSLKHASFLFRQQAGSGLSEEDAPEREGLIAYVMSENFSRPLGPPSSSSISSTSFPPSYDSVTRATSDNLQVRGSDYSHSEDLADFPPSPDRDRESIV
Histone deacetylase 4 (Homo sapiens), sequence (P56524 whole entry): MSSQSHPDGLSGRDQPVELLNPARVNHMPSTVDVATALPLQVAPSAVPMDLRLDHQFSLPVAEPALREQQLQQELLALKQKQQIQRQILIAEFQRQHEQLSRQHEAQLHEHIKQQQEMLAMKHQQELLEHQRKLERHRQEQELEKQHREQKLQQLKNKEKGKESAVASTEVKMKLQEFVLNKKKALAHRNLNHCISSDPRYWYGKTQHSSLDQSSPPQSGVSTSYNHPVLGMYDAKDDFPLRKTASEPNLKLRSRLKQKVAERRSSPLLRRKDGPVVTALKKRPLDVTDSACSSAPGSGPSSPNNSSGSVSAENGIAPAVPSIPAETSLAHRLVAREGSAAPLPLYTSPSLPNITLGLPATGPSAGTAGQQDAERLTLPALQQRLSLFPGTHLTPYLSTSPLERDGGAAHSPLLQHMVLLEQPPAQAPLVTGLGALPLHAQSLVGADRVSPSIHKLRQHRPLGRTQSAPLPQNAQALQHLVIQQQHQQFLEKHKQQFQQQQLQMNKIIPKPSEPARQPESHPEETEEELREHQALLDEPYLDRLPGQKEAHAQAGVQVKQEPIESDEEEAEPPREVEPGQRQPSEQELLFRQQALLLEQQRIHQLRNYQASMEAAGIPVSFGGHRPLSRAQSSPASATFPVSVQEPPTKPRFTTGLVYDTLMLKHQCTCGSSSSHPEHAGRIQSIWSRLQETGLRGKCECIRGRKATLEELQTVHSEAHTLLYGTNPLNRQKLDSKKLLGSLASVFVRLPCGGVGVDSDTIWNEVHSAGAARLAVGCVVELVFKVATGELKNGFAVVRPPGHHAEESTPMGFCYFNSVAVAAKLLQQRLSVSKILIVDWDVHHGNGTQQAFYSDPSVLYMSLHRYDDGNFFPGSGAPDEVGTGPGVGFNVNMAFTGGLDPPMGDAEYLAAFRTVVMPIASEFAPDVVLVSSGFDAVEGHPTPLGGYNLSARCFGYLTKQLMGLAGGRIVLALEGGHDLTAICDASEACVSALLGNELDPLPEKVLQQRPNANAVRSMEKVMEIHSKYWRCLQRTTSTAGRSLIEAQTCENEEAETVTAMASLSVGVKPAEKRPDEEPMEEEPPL

For the molecule `CCC(=O)CCCCC[C@H](NC(=O)C1CN(C)C1)c1ncc(-c2cc3ccccc3nc2OC)o1`, the inhibition entry in [1] and in [2] was “inactive” in each case. In addition, the IC50 on Cytochrome P450 3A4 is over 20 µM; against Cytochrome P450 1A2, over 20 µM; in series [4], over 16 µM. The Activity entry in [3] is listed as “Non-Toxic”. In addition, the fraction unbound in series [5] stood at 0.018. In series [6], this molecule gave a bioavailability of 100%. The values for the Vdss in [7] and in series [8] were 3.2 L/kg and 5.3 L/kg, respectively. In addition, the half-life in series [9] is 3.3 h.
